Data as given in ChEMBL document CHEMBL2390836, “Synthesis and antitumor activities of naturally occurring oleanolic acid triterpenoid saponins and their derivatives” (Eur J Med Chem, 2013).

Legend:
Format in all cases: functional, cell-based
A-375 = assay: Cytotoxicity against human A375 cells after 72 hrs by sulforhodamine B assay; conditions: A-375, 72 h
Procedure, shortened: (§1)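 Cells seeded in 96-well plates and exposed in triplicate to a concentration gradient at 37 °C for 72 h. Total protein staining with sulforhodamine B was the read-out. IC50 was calculated by the Logit method from at least three independent experiments.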

A549 = assay: Cytotoxicity against human A549 cells after 72 hrs by sulforhodamine B assay; conditions: A549, 72 h; procedure, shortened: as §1
HL-60 = assay: Cytotoxicity against human HL60 cells after 72 hrs by MTT assay; conditions: HL-60, 72 h
Procedure, shortened: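 HL-60 human promyelocytic leukemia cells were plated in 96 wells and treated in triplicate with graded concentrations at 37 °C for 72 h. Viability was read by MTT reduction. IC50 was obtained by the Logit method from at least three independent experiments.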

`C[C@@H]1O[C@@H](O[C@H]2[C@H](O[C@H]3CC[C@]4(C)[C@H]5CC=C6[C@@H]7CC(C)(C)CC[C@]7(C(=O)O)CC[C@@]6(C)[C@]5(C)CC[C@H]4C3(C)C)OC[C@H](O)[C@@H]2O)[C@H](O)[C@H](O[C@@H]2OC[C@@H](O)[C@H](O)[C@H]2O)[C@H]1O` was tested, and the IC50 (A-375) was 8.9 µM, the IC50 (A549) was 15.4 µM and the IC50 (HL-60) was 3.4 µM.

`C[C@@H]1O[C@@H](O[C@H]2[C@@H](O)[C@@H](CO)O[C@@H](O[C@H]3CC[C@]4(C)[C@H]5CC=C6[C@@H]7CC(C)(C)CC[C@]7(C(=O)O)CC[C@@]6(C)[C@]5(C)CC[C@H]4C3(C)C)[C@@H]2O)[C@H](O)[C@H](O)[C@H]1O` showed an IC50 (A-375) of 15.4 µM, an IC50 (A549) of 15.2 µM and an IC50 (HL-60) of over 20 µM.

`CC[C@@]1(O)C(=O)OCc2c1cc1n(c2=O)Cc2cc3cc(O)ccc3nc2-1` [HYDROXYCAMPTOTHECIN] gave an IC50 (A-375) of 0.15 µM, an IC50 (A549) of 0.56 µM and an IC50 (HL-60) of 0.25 µM.

In the case of `C[C@@H]1O[C@@H](O[C@H]2[C@H](O[C@H]3CC[C@]4(C)[C@H]5CC=C6[C@@H]7CC(C)(C)CC[C@]7(C(=O)O)CC[C@@]6(C)[C@]5(C)CC[C@H]4C3(C)C)OC[C@H](O)[C@@H]2O)[C@H](O)[C@H](O[C@@H]2OC[C@@H](O[C@@H]3O[C@H](CO)[C@@H](O)[C@H](O)[C@H]3O)[C@H](O)[C@H]2O)[C@H]1O`, the IC50 (A-375) is reported as 22.1 µM, the IC50 (A549) is reported as over 20 µM and the IC50 (HL-60) is reported as 4.2 µM.

Work on `C[C@@H]1O[C@@H](O[C@H]2[C@H](O[C@H]3CC[C@]4(C)[C@H]5CC=C6[C@@H]7CC(C)(C)CC[C@]7(C(=O)O)CC[C@@]6(C)[C@]5(C)CC[C@H]4C3(C)C)OC[C@H](O)[C@@H]2O)[C@H](O)[C@H](O)[C@H]1O` yielded an IC50 (A-375) of 8.4 µM, an IC50 (A549) of 15.8 µM and an IC50 (HL-60) of 9.2 µM.

For `C[C@@H]1O[C@@H](O[C@H]2[C@@H](O[C@H]3CC[C@]4(C)[C@H]5CC=C6[C@@H]7CC(C)(C)CC[C@]7(C(=O)O)CC[C@@]6(C)[C@]5(C)CC[C@H]4C3(C)C)OC[C@H](O)[C@@H]2O)[C@H](O)[C@H](O)[C@H]1O`, the IC50 (A-375) was over 20 µM, the IC50 (A549) was over 20 µM and the IC50 (HL-60) was over 20 µM.

With `C[C@@H]1O[C@@H](O[C@H]2[C@H](O[C@H]3CC[C@]4(C)[C@H]5CC=C6[C@@H]7CC(C)(C)CC[C@]7(C(=O)O[C@@H]7O[C@H](CO[C@@H]8O[C@H](CO)[C@@H](O)[C@H](O)[C@H]8O)[C@@H](O)[C@H](O)[C@H]7O)CC[C@@]6(C)[C@]5(C)CC[C@H]4C3(C)C)OC[C@@H](O)[C@@H]2O)[C@H](O)[C@H](O[C@@H]2OC[C@@H](O)[C@H](O)[C@H]2O)[C@H]1O` the IC50 (A-375) was over 20 µM, the IC50 (A549) was over 20 µM and the IC50 (HL-60) was over 20 µM.

In the case of `C[C@@H]1O[C@@H](O[C@H]2[C@H](O[C@H]3CC[C@]4(C)[C@H]5CC=C6[C@@H]7CC(C)(C)CC[C@]7(C(=O)O)CC[C@@]6(C)[C@]5(C)CC[C@H]4C3(C)C)OC[C@@H](O)[C@@H]2O)[C@H](O)[C@H](O[C@@H]2OC[C@@H](O)[C@H](O)[C@H]2O)[C@H]1O`, the IC50 (A-375) is reported as 6.3 µM, the IC50 (A549) is reported as 11.5 µM and the IC50 (HL-60) is reported as 4.5 µM.

With `C[C@@H]1O[C@H](O[C@H]2[C@H](O[C@H]3CC[C@]4(C)[C@H]5CC=C6[C@@H]7CC(C)(C)CC[C@]7(C(=O)O)CC[C@@]6(C)[C@]5(C)CC[C@H]4C3(C)C)OC[C@H](O)[C@@H]2O)[C@H](O)[C@H](O)[C@H]1O` the IC50 (A-375) was 7.7 µM, the IC50 (A549) was 17.5 µM and the IC50 (HL-60) was 4.2 µM.

Molecule `CC1(C)CC[C@]2(C(=O)O)CC[C@]3(C)C(=CC[C@@H]4[C@@]5(C)CC[C@H](O[C@@H]6O[C@H](CO)[C@H](O)[C@H](O)[C@H]6O[C@@H]6O[C@H](CO)[C@@H](O)[C@H](O)[C@H]6O)C(C)(C)[C@@H]5CC[C@]43C)[C@@H]2C1` has an IC50 (A-375) of 9.7 µM, an IC50 (A549) of 17.9 µM and an IC50 (HL-60) of 10.1 µM.

Work on `C[C@@H]1O[C@@H](O[C@H]2[C@H](O[C@H]3CC[C@]4(C)[C@H]5CC=C6[C@@H]7CC(C)(C)CC[C@]7(C(=O)O)CC[C@@]6(C)[C@]5(C)CC[C@H]4C3(C)C)OC[C@@H](O)[C@@H]2O)[C@H](O)[C@H](O[C@@H]2O[C@H](CO)[C@@H](O)[C@H](O)[C@H]2O)[C@H]1O` yielded an IC50 (A-375) of 5.5 µM, an IC50 (A549) of 14.7 µM and an IC50 (HL-60) of 4.6 µM.

For `C[C@@H]1O[C@@H](O[C@H]2[C@H](O)[C@@H](O)[C@H](OC[C@H]3O[C@@H](OC(=O)[C@]45CCC(C)(C)C[C@H]4C4=CC[C@@H]6[C@@]7(C)CC[C@H](O[C@@H]8OC[C@@H](O)[C@H](O)[C@H]8O)C(C)(C)[C@@H]7CC[C@@]6(C)[C@]4(C)CC5)[C@H](O)[C@@H](O)[C@@H]3O)O[C@@H]2CO)[C@H](O)[C@H](O)[C@H]1O`, the IC50 (A-375) was 13.5 µM, the IC50 (A549) was 11.9 µM and the IC50 (HL-60) was 5.7 µM.

In the case of `C[C@@H]1O[C@@H](O[C@H]2[C@H]3OC(c4ccccc4)OC[C@H]3O[C@@H](O[C@H]3CC[C@]4(C)[C@H]5CC=C6[C@@H]7CC(C)(C)CC[C@]7(C(=O)O)CC[C@@]6(C)[C@]5(C)CC[C@H]4C3(C)C)[C@@H]2O[C@@H]2O[C@@H](C)[C@H](O)[C@@H](O)[C@H]2O)[C@H](O)[C@H](O)[C@H]1O` (some centres undefined), the IC50 (A-375) is reported as over 20 µM, the IC50 (A549) is reported as over 20 µM and the IC50 (HL-60) is reported as over 20 µM.

`C[C@@H]1O[C@@H](O[C@H]2[C@H](O[C@H]3CC[C@]4(C)[C@H]5CC=C6[C@@H]7CC(C)(C)CC[C@]7(C(=O)O[C@@H]7O[C@H](CO[C@@H]8O[C@H](CO)[C@@H](O)[C@H](O)[C@H]8O)[C@@H](O)[C@H](O)[C@H]7O)CC[C@@]6(C)[C@]5(C)CC[C@H]4C3(C)C)OC[C@@H](O)[C@@H]2O)[C@H](O)[C@H](O[C@@H]2O[C@H](CO)[C@@H](O)[C@H](O)[C@H]2O)[C@H]1O` gave an IC50 (A-375) of over 20 µM, an IC50 (A549) of over 20 µM and an IC50 (HL-60) of over 20 µM.

For `C[C@@H]1O[C@@H](O[C@H]2[C@H](O[C@H]3CC[C@]4(C)[C@H]5CC=C6[C@@H]7CC(C)(C)CC[C@]7(C(=O)O)CC[C@@]6(C)[C@]5(C)CC[C@H]4C3(C)C)O[C@H](CO)[C@@H](O)[C@@H]2O)[C@H](O)[C@H](O)[C@H]1O`, the IC50 (A-375) was 11.6 µM, the IC50 (A549) was 23.5 µM and the IC50 (HL-60) was 12.9 µM.

For `C[C@@H]1O[C@@H](O[C@H]2[C@H](O[C@H]3CC[C@]4(C)[C@H]5CC=C6[C@@H]7CC(C)(C)CC[C@]7(C(=O)O[C@@H]7O[C@H](CO[C@@H]8O[C@H](CO)[C@@H](O[C@@H]9O[C@@H](C)[C@H](O)[C@@H](O)[C@H]9O)[C@H](O)[C@H]8O)[C@@H](O)[C@H](O)[C@H]7O)CC[C@@]6(C)[C@]5(C)CC[C@H]4C3(C)C)OC[C@@H](O)[C@@H]2O)[C@H](O)[C@H](O)[C@H]1O`, the IC50 (A-375) was 7.3 µM, the IC50 (A549) was 10.5 µM and the IC50 (HL-60) was 3.2 µM.

`C[C@@H]1O[C@@H](O[C@H]2[C@H](O[C@H]3CC[C@]4(C)[C@H]5CC=C6[C@@H]7CC(C)(C)CC[C@]7(C(=O)O)CC[C@@]6(C)[C@]5(C)CC[C@H]4C3(C)C)O[C@H](CO)[C@H](O)[C@@H]2O)[C@H](O)[C@H](O)[C@H]1O` was tested, and the IC50 (A-375) was 5.1 µM, the IC50 (A549) was 12.4 µM and the IC50 (HL-60) was 2.5 µM.

Molecule `CC1(C)CC[C@]2(C(=O)O)CC[C@]3(C)C(=CC[C@@H]4[C@@]5(C)CC[C@H](O[C@@H]6O[C@H](CO)[C@@H](O)[C@H](O)[C@H]6O[C@@H]6O[C@H](CO)[C@@H](O)[C@H](O)[C@H]6O)C(C)(C)[C@@H]5CC[C@]43C)[C@@H]2C1` [ACUTOSIDE A] has an IC50 (A-375) of 10.3 µM, an IC50 (A549) of 15.3 µM and an IC50 (HL-60) of 12.5 µM.

Molecule `C[C@@H]1O[C@@H](O[C@H]2[C@H](O[C@H]3CC[C@]4(C)[C@H]5CC=C6[C@@H]7CC(C)(C)CC[C@]7(C(=O)O)CC[C@@]6(C)[C@]5(C)CC[C@H]4C3(C)C)OC[C@@H](O)[C@@H]2O)[C@H](O)[C@H](O)[C@H]1O` has an IC50 (A-375) of 5 µM, an IC50 (A549) of 10.7 µM and an IC50 (HL-60) of 3.6 µM.

For `C[C@@H]1O[C@@H](O[C@H]2[C@H](O[C@H]3CC[C@]4(C)[C@H]5CC=C6[C@@H]7CC(C)(C)CC[C@]7(C(=O)O[C@@H]7O[C@H](CO[C@@H]8O[C@H](CO)[C@@H](O)[C@H](O)[C@H]8O)[C@@H](O)[C@H](O)[C@H]7O)CC[C@@]6(C)[C@]5(C)CC[C@H]4C3(C)C)OC[C@@H](O)[C@@H]2O)[C@H](O)[C@H](O[C@@H]2O[C@H](CO)[C@@H](O[C@@H]3O[C@H](CO)[C@@H](O)[C@H](O)[C@H]3O)[C@H](O)[C@H]2O)[C@H]1O`, the IC50 (A-375) was over 20 µM, the IC50 (A549) was over 20 µM and the IC50 (HL-60) was over 20 µM.

`C[C@@H]1O[C@@H](O[C@H]2[C@H](O[C@H]3CC[C@]4(C)[C@H]5CC=C6[C@@H]7CC(C)(C)CC[C@]7(C(=O)O)CC[C@@]6(C)[C@]5(C)CC[C@H]4C3(C)C)O[C@H](CO)[C@@H](O)[C@@H]2O[C@@H]2O[C@@H](C)[C@H](O)[C@@H](O)[C@H]2O)[C@H](O)[C@H](O)[C@H]1O` was tested, and the IC50 (A-375) was over 20 µM, the IC50 (A549) was over 20 µM and the IC50 (HL-60) was over 20 µM.

`C[C@@H]1O[C@@H](O[C@@H]2[C@@H](O)[C@H](C)O[C@@H](O[C@H]3[C@H](O[C@H]4CC[C@]5(C)[C@H]6CC=C7[C@@H]8CC(C)(C)CC[C@]8(C(=O)O)CC[C@@]7(C)[C@]6(C)CC[C@H]5C4(C)C)OC[C@@H](O)[C@@H]3O)[C@@H]2O)[C@H](O)[C@H](O)[C@H]1O` was tested, and the IC50 (A-375) was 8.4 µM, the IC50 (A549) was 16.2 µM and the IC50 (HL-60) was 9.3 µM.

With `C[C@@H]1O[C@@H](O[C@H]2[C@H](O[C@H]3CC[C@]4(C)[C@H]5CC=C6[C@@H]7CC(C)(C)CC[C@]7(C(=O)O)CC[C@@]6(C)[C@]5(C)CC[C@H]4C3(C)C)OC[C@H](O[C@@H]3O[C@H](CO)[C@@H](O)[C@H](O)[C@H]3O)[C@@H]2O)[C@H](O)[C@H](O[C@@H]2O[C@H](CO)[C@@H](O[C@@H]3O[C@H](CO)[C@@H](O)[C@H](O)[C@H]3O)[C@H](O)[C@H]2O)[C@H]1O` the IC50 (A-375) was 3.5 µM, the IC50 (A549) was 6.2 µM and the IC50 (HL-60) was 3.1 µM.
